Test results: ChEMBL document CHEMBL1157537 (J Med Chem, 2008)
Calls of active or inactive are those of the source. No cut-off for these calls is given here.

Assays:
[1] = molecular target: T1, Progesterone receptor (Homo sapiens) (UniProt P06401); assay: Agonist activity at human progesterone receptor in human T47D cells assessed as alkaline phosphatase activity relative to progesterone; format: functional, cell-based
T1 sequence (whole entry): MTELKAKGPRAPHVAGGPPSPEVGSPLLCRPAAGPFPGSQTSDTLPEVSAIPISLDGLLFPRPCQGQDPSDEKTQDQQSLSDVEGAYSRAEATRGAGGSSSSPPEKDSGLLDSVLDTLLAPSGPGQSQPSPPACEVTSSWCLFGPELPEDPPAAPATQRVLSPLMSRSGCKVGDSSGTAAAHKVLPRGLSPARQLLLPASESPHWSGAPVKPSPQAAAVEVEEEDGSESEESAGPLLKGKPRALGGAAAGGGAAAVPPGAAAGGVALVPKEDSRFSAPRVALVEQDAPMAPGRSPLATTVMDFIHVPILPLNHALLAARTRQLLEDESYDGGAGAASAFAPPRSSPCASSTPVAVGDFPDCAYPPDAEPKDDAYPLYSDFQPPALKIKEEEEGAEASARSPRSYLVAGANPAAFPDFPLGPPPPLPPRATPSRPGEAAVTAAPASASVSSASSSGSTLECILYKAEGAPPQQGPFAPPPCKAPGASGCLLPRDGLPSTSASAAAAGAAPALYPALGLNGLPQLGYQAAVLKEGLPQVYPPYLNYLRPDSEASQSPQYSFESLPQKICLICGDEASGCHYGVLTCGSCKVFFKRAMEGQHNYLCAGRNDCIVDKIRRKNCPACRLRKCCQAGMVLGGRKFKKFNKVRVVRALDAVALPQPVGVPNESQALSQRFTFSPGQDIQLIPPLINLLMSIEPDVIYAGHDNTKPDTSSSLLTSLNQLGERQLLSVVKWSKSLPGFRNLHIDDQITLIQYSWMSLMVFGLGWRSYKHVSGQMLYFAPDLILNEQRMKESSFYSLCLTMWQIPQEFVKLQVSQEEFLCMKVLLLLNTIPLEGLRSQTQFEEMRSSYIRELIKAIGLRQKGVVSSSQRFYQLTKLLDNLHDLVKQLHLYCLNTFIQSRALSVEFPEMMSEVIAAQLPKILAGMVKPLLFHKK

[2] = molecular target: T1, Progesterone receptor (Homo sapiens); assay: Agonist activity at human progesterone receptor relative to progesterone; format: functional
Progesterone receptor [3] = molecular target: T2, Progesterone receptor (Homo sapiens, UniProt P06401); assay: Binding affinity at human progesterone receptor
T2 sequence (P06401 whole entry): T1 sequence (whole entry)

Progesterone receptor [4] = molecular target: T2, Progesterone receptor; assay: Agonist activity at human progesterone receptor in human T47D cells assessed as alkaline phosphatase activity; format: functional, cell-based
Progesterone receptor [5] = molecular target: T2, Progesterone receptor; assay: Agonist activity at human progesterone receptor; format: functional
Rattus norvegicus [6] = organism: Rattus norvegicus; assay: Progestational activity in estrone-treated ovariectomized rat assessed as effect on uterine epithelial cell height; format: functional, organism-based
How it was run: (§1)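 Ovariectomized rats were treated with estrone, alone or combined with test progestin, and compared with vehicle and estrone-only groups. Endpoints were uterine epithelial cell height, vaginal epithelial thickness and mammary alveolar bud proliferation.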

Rattus norvegicus [7] = organism: Rattus norvegicus; assay: Progestational activity in estrone-treated ovariectomized rat assessed as reduction of breast alveolar bud proliferation; format: functional, organism-based; how it was run: as §1
Rattus norvegicus [8] = organism: Rattus norvegicus; assay: Progestational activity in estrone-treated ovariectomized rat assessed as effect on vaginal epithelial thickness; format: functional, organism-based; how it was run: as §1
Rattus norvegicus [9] = organism: Rattus norvegicus; assay: Progestational activity in estrone-treated ovariectomized rat assessed as inhibition of medroxyprogesterone acetate-induced effect on uterine epithelial cell height; format: functional, organism-based
How it was run: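 Antagonist mode of the estrone-treated ovariectomized rat multi-endpoint model: compound was combined with MPA plus estrone, with vehicle and estrone-only groups. Endpoints were uterine epithelial cell height, vaginal epithelial thickness and mammary alveolar bud proliferation.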

Glucocorticoid receptor = molecular target: T3, Glucocorticoid receptor (Homo sapiens, UniProt P04150); assay: Antagonist activity at human glucocorticoid receptor; format: functional
T3 sequence (P04150 whole entry): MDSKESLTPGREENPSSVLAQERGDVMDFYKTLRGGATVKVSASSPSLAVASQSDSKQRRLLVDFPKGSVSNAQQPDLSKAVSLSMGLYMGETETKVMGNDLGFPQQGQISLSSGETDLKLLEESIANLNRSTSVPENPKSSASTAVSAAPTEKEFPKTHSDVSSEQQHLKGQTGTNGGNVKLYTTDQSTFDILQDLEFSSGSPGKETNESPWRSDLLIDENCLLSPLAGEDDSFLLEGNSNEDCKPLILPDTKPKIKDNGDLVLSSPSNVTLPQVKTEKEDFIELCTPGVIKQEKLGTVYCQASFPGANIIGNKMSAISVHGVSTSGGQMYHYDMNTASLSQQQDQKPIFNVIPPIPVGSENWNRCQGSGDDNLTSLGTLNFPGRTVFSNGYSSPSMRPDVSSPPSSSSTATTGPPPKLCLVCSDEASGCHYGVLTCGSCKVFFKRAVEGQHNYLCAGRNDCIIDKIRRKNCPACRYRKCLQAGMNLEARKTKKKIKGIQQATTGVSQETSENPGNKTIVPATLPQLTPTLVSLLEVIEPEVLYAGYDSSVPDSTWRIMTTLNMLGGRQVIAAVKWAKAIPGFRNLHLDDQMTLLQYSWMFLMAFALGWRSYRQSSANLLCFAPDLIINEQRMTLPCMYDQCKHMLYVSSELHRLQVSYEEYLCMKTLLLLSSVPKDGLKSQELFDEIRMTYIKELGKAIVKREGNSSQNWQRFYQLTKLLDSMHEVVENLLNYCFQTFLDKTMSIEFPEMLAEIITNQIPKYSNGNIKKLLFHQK

Androgen receptor = molecular target: T4, Androgen receptor (Homo sapiens, UniProt P10275); assay: Agonist activity at human androgen receptor; format: functional
T4 sequence (P10275 whole entry): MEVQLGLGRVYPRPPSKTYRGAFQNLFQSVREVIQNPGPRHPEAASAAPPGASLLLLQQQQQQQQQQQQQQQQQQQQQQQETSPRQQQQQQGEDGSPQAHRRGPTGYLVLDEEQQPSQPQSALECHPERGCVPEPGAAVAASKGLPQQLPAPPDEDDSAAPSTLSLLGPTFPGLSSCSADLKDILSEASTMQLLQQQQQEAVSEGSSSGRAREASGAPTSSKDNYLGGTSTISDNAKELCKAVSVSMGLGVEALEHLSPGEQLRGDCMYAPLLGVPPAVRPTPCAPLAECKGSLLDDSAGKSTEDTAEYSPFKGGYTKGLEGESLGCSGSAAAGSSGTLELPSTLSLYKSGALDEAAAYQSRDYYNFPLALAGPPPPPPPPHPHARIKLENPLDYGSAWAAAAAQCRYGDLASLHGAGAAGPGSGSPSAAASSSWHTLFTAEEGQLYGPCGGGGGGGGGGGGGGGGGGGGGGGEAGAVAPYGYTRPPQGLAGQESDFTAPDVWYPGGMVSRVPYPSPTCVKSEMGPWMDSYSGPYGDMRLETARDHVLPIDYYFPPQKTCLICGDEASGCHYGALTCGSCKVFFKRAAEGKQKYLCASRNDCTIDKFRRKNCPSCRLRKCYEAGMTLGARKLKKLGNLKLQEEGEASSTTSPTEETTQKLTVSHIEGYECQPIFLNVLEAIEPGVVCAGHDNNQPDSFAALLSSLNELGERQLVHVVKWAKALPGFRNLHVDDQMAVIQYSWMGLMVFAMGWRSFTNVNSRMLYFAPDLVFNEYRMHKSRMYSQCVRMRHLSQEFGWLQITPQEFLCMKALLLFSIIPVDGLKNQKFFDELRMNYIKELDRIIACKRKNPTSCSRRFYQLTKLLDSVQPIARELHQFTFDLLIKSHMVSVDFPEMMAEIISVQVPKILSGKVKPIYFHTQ

[10] = molecular target: T5, Mineralocorticoid receptor (Homo sapiens, UniProt P08235); assay: Antagonist activity at human mineralocorticoid receptor; format: functional
T5 sequence (P08235 whole entry): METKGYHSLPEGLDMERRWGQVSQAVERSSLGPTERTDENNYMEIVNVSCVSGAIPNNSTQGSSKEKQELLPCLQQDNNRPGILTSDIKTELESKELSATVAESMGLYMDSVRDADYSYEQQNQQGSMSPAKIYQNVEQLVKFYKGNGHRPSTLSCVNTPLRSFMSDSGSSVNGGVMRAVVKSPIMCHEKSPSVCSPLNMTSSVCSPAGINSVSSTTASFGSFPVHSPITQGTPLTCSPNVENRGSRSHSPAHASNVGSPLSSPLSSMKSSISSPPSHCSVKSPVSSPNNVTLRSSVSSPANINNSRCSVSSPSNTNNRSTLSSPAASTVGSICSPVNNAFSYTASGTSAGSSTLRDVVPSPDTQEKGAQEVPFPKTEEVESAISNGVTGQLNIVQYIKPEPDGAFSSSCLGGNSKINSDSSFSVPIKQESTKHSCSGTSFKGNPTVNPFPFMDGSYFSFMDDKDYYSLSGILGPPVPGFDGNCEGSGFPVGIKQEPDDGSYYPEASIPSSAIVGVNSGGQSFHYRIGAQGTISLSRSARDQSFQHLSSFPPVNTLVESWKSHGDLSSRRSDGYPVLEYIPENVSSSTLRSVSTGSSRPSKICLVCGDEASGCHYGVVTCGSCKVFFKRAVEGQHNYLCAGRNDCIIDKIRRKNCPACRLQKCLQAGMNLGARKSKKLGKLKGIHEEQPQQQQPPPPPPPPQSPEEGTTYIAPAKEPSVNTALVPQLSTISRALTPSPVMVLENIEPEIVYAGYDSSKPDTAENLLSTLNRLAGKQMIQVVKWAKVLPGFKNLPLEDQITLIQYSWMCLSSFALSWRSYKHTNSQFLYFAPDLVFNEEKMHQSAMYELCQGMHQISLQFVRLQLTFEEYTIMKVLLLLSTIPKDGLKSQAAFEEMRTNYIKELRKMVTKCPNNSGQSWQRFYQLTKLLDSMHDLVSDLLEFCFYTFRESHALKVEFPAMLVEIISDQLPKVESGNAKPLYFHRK

## CC1=CC(C)(C)Nc2ccc3c(c21)[C@H]([C@H]1CCC[C@@]2(C)O[C@@H]12)Oc1c(F)cc(F)cc1-3
[1]
  Efficacy: 59%
[2]
  Efficacy: 177%
Progesterone receptor [3]
  Ki: 1.2 nM
Progesterone receptor [4]
  EC50: 2.8 nM
Progesterone receptor [5]
  EC50: 0.4 nM

## CC(=O)O[C@]1(C(C)=O)CC[C@H]2[C@@H]3C[C@H](C)C4=CC(=O)CC[C@]4(C)[C@H]3CC[C@@]21C
[1]
  Efficacy: 98%
Rattus norvegicus [6]
  Activity: Active
Rattus norvegicus [7]
  Activity: Active
Rattus norvegicus [8]
  Activity: Active
[2]
  Efficacy: 98%

## C[C@@H]1C[C@@H]2C(=C3CCC(=O)C=C31)[C@@H](c1ccc(N(C)C)cc1)C[C@@]1(C)[C@H]2CC[C@@]12CCCO2
Rattus norvegicus [9]
  Activity: Active

## CC1=CC(C)(C)Nc2ccc3c(c21)[C@H]([C@H]1CCCC(C)=C1C)Oc1c(F)cc(F)cc1-3 (racemic)
[1]
  Efficacy: 66%
[2]
  Efficacy: 97%
Progesterone receptor [4]
  EC50: 96 nM
Progesterone receptor [5]
  EC50: 10.7 nM

## CC1=CC(C)(C)Nc2ccc3c(c21)[C@H]([C@@H]1C=CCCC1)Oc1c(F)cc(F)cc1-3 (racemic)
[1]
  Efficacy: 66%
[2]
  Efficacy: 171%
Progesterone receptor [3]
  Ki: 4.8 nM
Progesterone receptor [4]
  EC50: 27 nM
Progesterone receptor [5]
  EC50: 3.4 nM

## CC1=C[C@@H]([C@@H]2Oc3c(F)cc(F)cc3-c3ccc4c(c32)C(C)=CC(C)(C)N4)CCC1 (racemic)
[2]
  Efficacy: 162%

## CC1=C[C@H]([C@@H]2Oc3c(F)cc(F)cc3-c3ccc4c(c32)C(C)=CC(C)(C)N4)CCC1 (racemic)
[1]
  Efficacy: 63%
[2]
  Efficacy: 100%

## CC1=C[C@@H]([C@@H]2Oc3c(F)cc(F)cc3-c3ccc4c(c32)C(C)=CC(C)(C)N4)CCC1 (stereo in doubt; (+)-5d)
[2]
  Efficacy: 11%

## CC1=C[C@@H]([C@@H]2Oc3c(F)cc(F)cc3-c3ccc4c(c32)C(C)=CC(C)(C)N4)CCC1 (stereo in doubt; (-)-5c)
Glucocorticoid receptor
  IC50: 34 nM
Androgen receptor
  EC50: 1800 nM
[10]
  IC50: 1350 nM
